Reference: PMC10326257 (Acta Pharmaceutica Sinica. B, 2023)
Blank lines part the entries; values can stand above or below the molecule they belong to.

Assays:
c-MET [1] = target: T1, c-MET (Homo sapiens, UniProt P08581); experiment: biochemical; type: binding
EBC-1 cells [2] = experiment: Cell proliferation inhibition assay; type: cell-based
c-MET [3] = target: T1, c-MET; type: cell-based; conditions: Western blot, EBC-1 and Hs746T cells
Hs746T cells = experiment: Cell proliferation inhibition assay; type: cell-based; conditions: Homo sapiens, 72 h, read-out: IC50 Hs746T, c-MET-sensitive, 72 h
A549 cells = experiment: Cell proliferation inhibition assay; type: cell-based; conditions: Homo sapiens, A549, 72 h, read-out: IC50 A549
HepG2 cells = experiment: Cell proliferation inhibition assay; type: cell-based; conditions: Homo sapiens, HepG2, 72 h, read-out: IC50 HepG2
EBC-1 cells [4] = experiment: Cell apoptosis by flow cytometry; type: cell-based; conditions: 48 h
EBC-1 xenograft tumors = experiment: EBC-1 xenograft tumor growth model; type: in vivo, BALB/c nude mice; conditions: 10 mg/kg, i.p., qd, 10 days
In short: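 Six-week-old BALB/c nude mice (SPF) received 5 × 10^6 EBC-1 cells subcutaneously in the dorsal flank. At about 80 mm3 they were grouped and dosed at 10 mg/kg i.p. once daily for 10 days; vehicle was 10% DMSO/10% PEG300/5% Tween 80/75% H2O. Calipers and body weight were read every 2 days. V = L×W²/2, and TGI used median volumes. Tumors were weighed at the end, n = 6.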

[5] = Pharmacokinetic study in rats; design: species or system Male Sprague–Dawley (SD) rats; conditions: male, Sprague-Dawley, rat, in vivo, iv, 1 mg/kg, CL

T1 sequence (P08581 25-1390): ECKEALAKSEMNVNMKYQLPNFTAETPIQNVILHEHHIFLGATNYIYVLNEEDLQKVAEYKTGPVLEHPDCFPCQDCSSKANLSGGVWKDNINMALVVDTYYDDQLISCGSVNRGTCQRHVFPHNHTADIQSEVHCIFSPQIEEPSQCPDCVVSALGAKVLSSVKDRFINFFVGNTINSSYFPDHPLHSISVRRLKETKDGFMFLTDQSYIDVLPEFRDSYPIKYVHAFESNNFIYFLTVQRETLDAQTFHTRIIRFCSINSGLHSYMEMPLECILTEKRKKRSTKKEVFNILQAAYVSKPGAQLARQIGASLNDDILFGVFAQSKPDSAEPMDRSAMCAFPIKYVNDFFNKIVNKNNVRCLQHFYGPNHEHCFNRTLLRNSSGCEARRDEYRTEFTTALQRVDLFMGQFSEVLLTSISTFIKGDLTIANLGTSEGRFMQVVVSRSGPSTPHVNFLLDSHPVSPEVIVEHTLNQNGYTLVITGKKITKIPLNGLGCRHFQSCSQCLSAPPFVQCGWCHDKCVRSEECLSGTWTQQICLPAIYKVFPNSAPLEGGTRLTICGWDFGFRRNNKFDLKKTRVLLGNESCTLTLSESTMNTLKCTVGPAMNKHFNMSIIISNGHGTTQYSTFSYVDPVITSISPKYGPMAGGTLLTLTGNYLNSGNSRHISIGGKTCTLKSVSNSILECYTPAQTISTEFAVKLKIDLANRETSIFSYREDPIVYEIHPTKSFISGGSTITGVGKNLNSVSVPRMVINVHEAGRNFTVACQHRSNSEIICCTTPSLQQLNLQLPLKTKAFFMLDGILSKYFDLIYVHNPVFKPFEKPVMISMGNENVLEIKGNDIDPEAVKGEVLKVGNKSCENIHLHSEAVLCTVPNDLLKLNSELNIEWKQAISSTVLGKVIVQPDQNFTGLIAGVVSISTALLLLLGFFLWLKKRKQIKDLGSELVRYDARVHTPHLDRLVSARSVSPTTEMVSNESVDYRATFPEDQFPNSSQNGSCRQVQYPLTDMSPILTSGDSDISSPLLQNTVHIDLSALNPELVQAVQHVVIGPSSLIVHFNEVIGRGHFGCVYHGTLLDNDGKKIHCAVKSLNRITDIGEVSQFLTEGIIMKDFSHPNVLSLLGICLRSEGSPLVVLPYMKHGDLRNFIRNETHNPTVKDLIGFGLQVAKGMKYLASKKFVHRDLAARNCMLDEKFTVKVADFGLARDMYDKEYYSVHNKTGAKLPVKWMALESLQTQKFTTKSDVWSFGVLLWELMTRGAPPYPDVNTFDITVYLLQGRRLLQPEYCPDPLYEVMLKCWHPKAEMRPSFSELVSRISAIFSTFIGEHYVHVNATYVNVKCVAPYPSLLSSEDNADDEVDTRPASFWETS

- Kd (c-MET [1]): 9.97 nM
Structure (SMILES): N#Cc1cccc(-c2ccc(=O)n(Cc3cccc(-c4ncc(OCC5CCNCC5)cn4)c3)n2)c1 [compound 6]

- Kd (c-MET [1]): 345 nM
- binding affinity, fold weaker than D15 (c-MET [1]; ratio of Kd to D15): 2 fold
- c-MET degradation effect (c-MET [3]): no degradation effect
Structure (SMILES): CN1C(=O)CCC(N2C(=O)c3ccc(N4CCN(C(=O)CN5CCC(COc6cnc(-c7cccc(Cn8nc(-c9cccc(C#N)c9)ccc8=O)c7)nc6)CC5)CC4)cc3C2=O)C1=O (centres unmarked) [D16]
- inhibition of cell proliferation, fold weaker than D15 (EBC-1 cells [2]; EBC-1 and Hs746T cells): approximately 10 fold

- c-MET degradation effect (c-MET [3]): none
Structure (SMILES): O=C1CCC(N2C(=O)c3ccccc3C2=O)C(=O)N1 (centres unmarked) [Thalidomide]

- IC50 (A549 cells): 277 ± 59 nM
- IC50 (HepG2 cells): 476 ± 45 nM
- clearance [5]: 70 mL/min/kg
Structure (SMILES): CN1CCC(COc2cnc(-c3cccc(Cn4nc(-c5cccc(C#N)c5)ccc4=O)c3)nc2)CC1 [Tepotinib]
- IC50 (EBC-1 cells [2]; Homo sapiens, EBC-1, 72 h, read-out: IC50 EBC-1): 1.32 ± 0.39 nM
- IC50 (Hs746T cells): 2.63 ± 0.72 nM
- apoptosis rate (EBC-1 cells [4]; EBC-1, 10 nmol/L): 39.3%
- apoptosis rate (EBC-1 cells [4]; EBC-1, 100 nmol/L): 59.4%
- tumor growth inhibition (TGI%) (EBC-1 xenograft tumors): 71.9%
